Measurements: ChEMBL document CHEMBL1139595, “Inhibition of IKK-2 by 2-[(aminocarbonyl)amino]-5-acetylenyl-3-thiophenecarboxamides” (Bioorg Med Chem Lett, 2005)

Key:
[1] = Inhibitory concentration against interleukin-8 production in rheumatoid arthritis-derived synovial fibroblasts (RASFs) from 2 experiments; format: functional; details: Homo sapiens
In short: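 Primary RASF from knee synovectomy tissue, grown in DMEM high glucose with 15% bovine serum and gentamicin. 1.5×10^4 cells/well attached overnight, moved to DMEM with 1% serum. Pre-treated 1 h with a seven-point dose series in 0.2% Me₂SO, then stimulated overnight with 1 ng/mL IL-1β. IL-8 in supernatant measured by ELISA; IC50 from curve.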

[2] = target: T1, Inhibitor of nuclear factor kappa-B kinase subunit beta (Homo sapiens, UniProt O14920); test: Inhibitory concentration against human recombinant I-kappa-B-kinase 2 from 3 experiments
T1 sequence (O14920 whole entry): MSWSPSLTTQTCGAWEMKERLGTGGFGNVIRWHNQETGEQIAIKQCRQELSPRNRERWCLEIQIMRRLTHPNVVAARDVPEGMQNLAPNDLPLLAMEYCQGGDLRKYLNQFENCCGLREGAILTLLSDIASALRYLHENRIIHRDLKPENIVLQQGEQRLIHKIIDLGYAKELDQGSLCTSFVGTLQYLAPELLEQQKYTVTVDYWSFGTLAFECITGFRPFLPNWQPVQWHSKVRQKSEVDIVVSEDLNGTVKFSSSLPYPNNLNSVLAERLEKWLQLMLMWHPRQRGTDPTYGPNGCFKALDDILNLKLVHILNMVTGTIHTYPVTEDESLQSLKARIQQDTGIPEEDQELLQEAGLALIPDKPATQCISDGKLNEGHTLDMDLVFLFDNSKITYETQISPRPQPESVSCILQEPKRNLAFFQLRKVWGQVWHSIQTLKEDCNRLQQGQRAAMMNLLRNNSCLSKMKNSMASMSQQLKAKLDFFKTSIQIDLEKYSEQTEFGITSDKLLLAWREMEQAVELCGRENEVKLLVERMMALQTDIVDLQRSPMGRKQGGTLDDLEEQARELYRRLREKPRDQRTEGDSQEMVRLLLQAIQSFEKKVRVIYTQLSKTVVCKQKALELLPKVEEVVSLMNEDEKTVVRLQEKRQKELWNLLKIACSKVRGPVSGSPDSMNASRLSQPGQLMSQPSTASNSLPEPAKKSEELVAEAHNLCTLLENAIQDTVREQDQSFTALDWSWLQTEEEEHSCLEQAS

[3] = Lethal concentration towards rheumatoid arthritis-derived synovial fibroblasts using Alamar Blue reagent; format: functional; details: Homo sapiens; read-out: LC50 (the source's name)
In short: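 Primary RASF from knee synovectomy tissue, cultured in DMEM high glucose with 15% bovine serum; 1.5×10^4 cells/well in 1% serum, pre-treated 1 h with seven-point inhibitor doses in 0.2% Me2SO, then stimulated overnight with 1 ng/mL IL-1β. After removing the supernatant, Alamar Blue added, 2.5 h at 37 °C, 5% CO2; fluorescence read, LC50 derived.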

[4] = target: T2, Inhibitor of nuclear factor kappa-B kinase subunit beta (Homo sapiens) (UniProt O14920); test: Ratio of inhibitory concentration of rheumatoid arthritis-derived synovial fibroblasts to human recombinant I-kappa-B-kinase 2; format: functional
T2 sequence (whole entry): T1 sequence (O14920 whole entry)

Row | Structure (SMILES) | IC50 [2] [nM] | IC50 [1] [nM] | CC50 [3] [nM] | Ratio [4]
1 | NC(=O)Nc1sc(C#Cc2ccsc2)cc1C(N)=O | 420 | 1180 | > 30000 | 2.8
2 | N#Cc1cc(C#Cc2cc(C(N)=O)c(NC(N)=O)s2)cs1 | 333 | 832 | > 30000 | 2.5
3 | NC(=O)Nc1sc(C#Cc2csc(CO)c2)cc1C(N)=O | 195 | 1130 | > 30000 | 5.8
4 | NC(=O)c1sc(-c2ccsc2)cc1N | 11200 |  |  | 
5 | NC(=O)Nc1sc(C#Cc2cccc(O)c2)cc1C(N)=O | 303 | 576 | 2720 | 1.9
6 | NC(=O)Nc1sc(C#Cc2cccc(F)c2)cc1C(N)=O | 331 | 1650 | > 30000 | 5
7 | CS(=O)(=O)Nc1cccc(C#Cc2cc(C(N)=O)c(NC(N)=O)s2)c1 | 454 | 12900 | > 30000 | 28
8 | CC(C)C(O)c1cc(C#Cc2cc(C(N)=O)c(NC(N)=O)s2)cs1 (stereo not drawn) | 563 |  |  | 
9 | NC(=O)Nc1sc(C#CC2CC2)cc1C(N)=O | 273 | 3060 | > 30000 | 11

Second part, led by results:

Row | IC50 [2] [nM] | Structure (SMILES) | IC50 [1] [nM] | CC50 [3] [nM] | Ratio [4]
10 | 620 | NC(=O)Nc1sc(C#Cc2ccccc2F)cc1C(N)=O |  |  | 
11 | 716 | Cc1ccccc1C#Cc1cc(C(N)=O)c(NC(N)=O)s1 |  |  | 
12 | 1850 | NC(=O)Nc1sc(C#Cc2cccc(NC(=O)c3ccncc3)c2)cc1C(N)=O |  |  | 
13 | 465 | CCC(O)c1cc(C#Cc2cc(C(N)=O)c(NC(N)=O)s2)cs1 (stereo not drawn) |  |  | 
14 | 980 | NC(=O)Nc1sc(C#Cc2cccc(NC(=O)C(F)(F)F)c2)cc1C(N)=O |  |  | 
15 | 4400 | COC(=O)NCCC(=O)Nc1cccc(C#Cc2cc(C(N)=O)c(NC(N)=O)s2)c1 |  |  | 
16 | 557 | NC(=O)Nc1sc(C#Cc2cccc(NC(=O)c3cccnc3)c2)cc1C(N)=O |  |  | 
17 | 709 | NC(=O)Nc1sc(C#Cc2cccc(N)c2)cc1C(N)=O |  |  | 
18 | 1880 | CN(C)CC(=O)Nc1cccc(C#Cc2cc(C(N)=O)c(NC(N)=O)s2)c1 |  |  | 
19 | 1010 | NC(=O)Nc1sc(C#Cc2ccccc2Cl)cc1C(N)=O |  |  | 
20 | > 20000 | NC(=O)Nc1sc(C#Cc2cccc(NC(=O)c3ccccn3)c2)cc1C(N)=O |  |  | 
21 | 964 | CC(=O)Nc1cccc(C#Cc2cc(C(N)=O)c(NC(N)=O)s2)c1 |  |  | 
22 | 704 | NC(=O)Nc1sc(C#Cc2cccc(NC(=O)c3ccccc3)c2)cc1C(N)=O |  |  | 
